# Results collected from several papers.
Compound,species,matrix,route,dose,setting,AUC(0-t)
OCc1nc2ccc(NCc3ccc(C(F)(F)F)cc3)cc2[nH]1,male BALB/c mouse,plasma,intravenous,1 mg/kg,,482 ng·h/mL
NCc1ccc(-c2nn(Cc3ccccc3)c3ccccc23)o1,male CD-1 mouse,plasma,oral,10 mg/kg,,891 ng·h/mL
O=C1CCC(N2Cc3cc(C4CCN(Cc5ccccc5)CC4)ccc3C2=O)C(=O)N1 (stereo not drawn),male CD-1 mouse,plasma,oral,3 mg/kg,,594 ng·h/mL
Cc1cc(-c2ccnc3[nH]cc(F)c23)cc(F)c1[C@@]1(O)[C@H](C)CN(C2CCS(=O)(=O)CC2)C[C@@H]1C,male CD-1 mouse,plasma,oral,3 mg/kg,,3220 ng·h/mL
NCc1ccc(-c2nn(Cc3ccncc3)c3ccccc23)o1,male CD-1 mouse,plasma,intravenous,5 mg/kg,,1050 ng·h/mL
C[C@@H](CN1CCC(n2c(=O)[nH]c3cc(Cl)ccc32)CC1)NC(=O)c1ccc2ccccc2c1,male CD-1 mouse,brain,intravenous,1 mg/kg,single dose,0.302 ng·h/mL
Cc1ccc(OCC(=O)N[C@@H](Cc2c[nH]c3ccccc23)C(=O)OC(C)C)cc1,male Sprague-Dawley mouse,plasma,intravenous,10 mg/kg,,2460 ng·h/mL
COC1=CC(c2ccc[nH]2)=N/C1=C\c1cc(Cc2ccc(OC(F)(F)F)cc2)c(C)[nH]1.Cl,male CD-1 mouse,liver,oral,40 mg/kg,single dose,101000 ng·h/mL
OCc1ccc(-c2nn(Cc3ccccc3)c3ccccc23)o1,male CD-1 mouse,plasma,intravenous,5 mg/kg,,1070 ng·h/mL
Cc1nc2ccc(OCc3ccc(C(F)(F)F)cc3)cc2[nH]1,male BALB/c mouse,plasma,intravenous,1 mg/kg,,3800 ng·h/mL
Cc1ncsc1-c1ccc([C@H](CC(=O)N2CC3(C2)CN(c2ccc(C#Cc4ccc(C(=O)N5CCC(n6cc(-c7ccc8c(c7)CCN8C(=O)Cc7cccc(OC(F)(F)F)c7)c7c(N)ncnc76)CC5)cc4)cn2)C3)NC(=O)[C@@H]2C[C@@H](O)CN2C(=O)[C@@H](NC(=O)C2(F)CC2)C(C)(C)C)cc1,male C57BL/6 mouse,plasma,intravenous,1 mg/kg,,5920 ng·h/mL
CCCC[C@@H](NC(=O)[C@@H](Cc1cn(C(=O)OC)c2ccccc12)NC(=O)[C@H](CC(C)(C)C)NC(=O)N1[C@H](C)CCC[C@@H]1C)C(=O)O,male CD-1 mouse,plasma,intravenous,3 mg/kg,,225 ng·h/mL
CO[C@H]1/C=C/O[C@@]2(C)Oc3c(C)c(O)c4c(c3C2=O)C2=NC3(CCN(CC(C)C)CC3)NC2=C(NC(=O)/C(C)=C\C=C\[C@H](C)[C@H](O)[C@@H](C)[C@@H](O)[C@@H](C)[C@H](OC(C)=O)[C@@H]1C)C4=O,female CD-1 mouse,plasma,oral,10 mg/kg,,11200 ng·h/mL
Cc1ccc2c(c1)C(=O)[C@]1(O)CCN(c3ccc4nc(C)ccc4c3)C1=N2.Cl,C57BL/6 mouse,plasma,subcutaneous,2 mg/kg,,0.98 µM·h
COC1=CC(c2ccc[nH]2)=N/C1=C\c1[nH]c(Cc2ccc(OC(F)(F)F)cc2)cc1Cc1ccc(OC(F)(F)F)cc1,male CD-1 mouse,plasma,oral,40 mg/kg,single dose,84100 ng·h/mL
Cc1ncsc1-c1ccc([C@H](C)NC(=O)[C@@H]2C[C@@H](O)CN2C(=O)[C@@H](NC(=O)CCCCCCCCC(=O)N2CCC(n3cc(-c4ccc5c(c4)CCN5C(=O)Cc4cccc(OC(F)(F)F)c4)c4c(N)ncnc43)CC2)C(C)(C)C)cc1,male C57BL/6 mouse,plasma,intravenous,1 mg/kg,,1240 ng·h/mL
Cc1cc(-c2ccnc3[nH]cc(F)c23)cc(F)c1[C@@]1(O)[C@H](C)CN(C(=O)CN)C[C@@H]1C,male CD-1 mouse,plasma,oral,3 mg/kg,,16900 ng·h/mL
CN(C)C(=O)c1cc2cnc(Nc3ccc(-c4ccc5c(=O)cc(N6CCOCC6)oc5c4)cc3)nc2n1C1CCCC1.Cl,BALB/c mouse,plasma,intravenous,2 mg/kg,,2790 ng·h/mL
